Data set [1] deals with SF3B1 pre-mRNA. The data set can be described thus: Modulation of splicing in SF3B1 pre-mRNA in human HCT-116 cells assessed as intron 13 retention at 100 to 500 nM incubated for 24 hrs by qRT-PCR analysis. The format is functional, cell-based. The conditions noted are these: dose 100-500 nM. The method, boiled down: (§1)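 HCT-116 cells in supplemented McCoy's 5a with 0.5% final DMSO were treated for 24 h at 100, 250 or 500 nM. Total RNA isolated and DNase-treated (1 µg). qPCR used 2.5 µM each primer on 5 ng cDNA, 40 cycles. Intron retention was computed by the 2^-CT method relative to GAPDH and expressed versus untreated cells set to 1.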
(In qPCR the cycle at which signal appears reflects the starting amount.)

In data set [2] the test system is SF3A1 pre-mRNA. Put plainly: Modulation of splicing in SF3A1 pre-mRNA in human HCT-116 cells assessed as intron 6 retention at 100 to 500 nM incubated for 24 hrs by qRT-PCR analysis. The format is functional, cell-based. Conditions: dose 100-500 nM. The method, boiled down:
(§2)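 HCT-116 cells in supplemented McCoy's 5a with 0.5% DMSO, treated 24 h at 100, 250 or 500 nM; untreated cells as control. Total RNA isolated, 1 µg DNase I-treated, reverse transcribed. qPCR on 5 ng cDNA with 2.5 µM each primer, 40 cycles of 95 °C 30 s, 55 °C 60 s, 72 °C 60 s. Splice-event primers for intron retention or exon skipping; SF2 primers measure total expression. 2^-CT method relative to GAPDH, untreated set at 1.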

Data set [3] deals with SF3B2 pre-mRNA. The data set can be described thus: Modulation of splicing in SF3B2 pre-mRNA in human HCT-116 cells assessed as intron 10 retention at 100 to 500 nM incubated for 24 hrs by qRT-PCR analysis. The format is functional, cell-based. The conditions noted are these: dose 100-500 nM. The method, boiled down:
as §1

Data set [4] concerns AURKA pre-mRNA. The data set can be described thus: Modulation of splicing in AURKA pre-mRNA in human HCT-116 cells assessed as effect on exon 4 skipping at 9 uM incubated for 4 hrs by qRT-PCR analysis. It is filed as functional, cell-based. The conditions noted are these: filed as modulator.
Data set [5] deals with HCT-116. The data set can be described thus: Cytotoxicity against human HCT-116 cells assessed as reduction in cell viability at 9 uM incubated for 4 hrs by MTS assay. The format is toxicity, cell-based. The conditions noted are these: hct-116, 4 h. A general note: Formazan colour is commonly taken as a measure of viable cells.
The subject of data set [6] is SF3A3 pre-mRNA. Put plainly: Modulation of splicing in SF3A3 pre-mRNA in human HCT-116 cells assessed as intron 5 retention at 100 to 500 nM incubated for 24 hrs by qRT-PCR analysis. The format is functional, cell-based. The conditions noted are these: dose 100-500 nM. The method, boiled down:
as §2

Data set [7] has as its system SF3A1 pre-mRNA. Put plainly: Modulation of splicing in SF3A1 pre-mRNA in human HCT-116 cells assessed as intron 6 retention level at 9 uM incubated for 4 hrs by qRT-PCR analysis. The conditions noted are these: filed as modulator. It is filed as functional, cell-based.
For data set [8], the system named is HCT-116. Put plainly: Modulation of splicing in MCL-1L pre-mRNA in human HCT-116 cells assessed as intron 5 retention at 100 to 500 nM incubated for 24 hrs by qRT-PCR analysis. It is filed as functional, cell-based. The conditions noted are these: dose 100-500 nM. In outline: as §2
Data set [9] deals with SF3B1 pre-mRNA. The data set can be described thus: Modulation of splicing in SF3B1 pre-mRNA in human HCT-116 cells assessed as intron 13 retention level at 9 uM incubated for 4 hrs by qRT-PCR analysis. Conditions: filed as modulator. The format is functional, cell-based. The method, boiled down:
(§3)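 HCT-116 cells in supplemented McCoy's 5a, compound added from DMSO stock to a final 0.5% DMSO, 4 h at a single standardized concentration per analogue. Total RNA isolated and DNase-treated (1 µg). qPCR used 2.5 µM each primer on 5 ng cDNA, 40 cycles. Intron retention was computed by the 2^-CT method relative to GAPDH and expressed versus untreated cells set to 1.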

In data set [10] the test system is DNAJB1 pre-mRNA. The data set can be described thus: Modulation of splicing in DNAJB1 pre-mRNA in human HCT-116 cells assessed as intron 2 retention at 100 to 500 nM incubated for 24 hrs by qRT-PCR analysis. The format is functional, cell-based. Conditions: dose 100-500 nM. In outline:
as §2

In data set [11] the test system is DNAJB1 pre-mRNA. Put plainly: Modulation of splicing in DNAJB1 pre-mRNA in human HCT-116 cells assessed as intron 2 retention level at 9 uM incubated for 4 hrs by qRT-PCR analysis. It is filed as functional, cell-based. Conditions: filed as modulator.
For data set [12], the system named is HCT-116. Put plainly: Cytotoxicity against human HCT-116 cells assessed as reduction in cell viability at 500 nM incubated for 24 hrs by MTS assay. The format is toxicity, cell-based. The conditions noted are these: hct-116, 24 h, 0.5 µM. The method, boiled down: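 HCT-116 cells plated at 5 × 10³ cells/well in supplemented McCoy's 5a and grown 24 h at 37 °C, 5% CO₂. Compound given at 500 nM, the top dose of the 24 h splicing series, in 0.5% DMSO for 24 h. Cells washed with PBS, MTS reagent added for 2 h at 37 °C, A490 read against A690.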

The test system of data set [13] is HCT-116. The data set can be described thus: Upregulation of PLK-1 mRNA expression in human HCT-116 cells at 100 to 500 nM incubated for 24 hrs by qRT-PCR analysis. The format is functional, cell-based. Conditions: dose 100-500 nM. In outline:
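24 h treatment of HCT-116 cells at 100, 250 or 500 nM, 0.5% final DMSO in supplemented McCoy's 5a. RNA isolated, DNase-treated, then qRT-PCR with 2.5 µM each primer on 5 ng cDNA. Levels by the 2^-CT method relative to GAPDH, normalized to untreated cells at 1.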

Data set [14] has as its system SF3B2 pre-mRNA. Put plainly: Modulation of splicing in SF3B2 pre-mRNA in human HCT-116 cells assessed as intron 10 retention level at 9 uM incubated for 4 hrs by qRT-PCR analysis. Conditions: filed as modulator. The format is functional, cell-based. In outline:
as §3

Data set [15] deals with SF3A3 pre-mRNA. The data set can be described thus: Modulation of splicing in SF3A3 pre-mRNA in human HCT-116 cells assessed as intron 5 retention level at 9 uM incubated for 4 hrs by qRT-PCR analysis. The format is functional, cell-based. Conditions: filed as modulator. In outline:
as §3

Data set [16] is described as follows: Cytotoxicity against human HCT-116 cells assessed as cell growth inhibition incubated for 72 hrs by MTS assay. It is filed as toxicity, cell-based. The method, boiled down:
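HCT-116 cells (ATCC; split every other day, no more than five generations, mycoplasma-tested) plated at 5 × 10³ cells/well in supplemented McCoy's 5a and grown 24 h at 37 °C, 5% CO₂. Compound added from DMSO (0.5% DMSO final) for 72 h. Cells washed with PBS, MTS reagent added for 2 h at 37 °C, A490 read against A690. GI₅₀ fitted from dose curves of 3 biological replicates.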

In data set [17] the test system is DNAJB1 pre-mRNA. The data set can be described thus: Modulation of splicing in DNAJB1 pre-mRNA in human HCT-116 cells assessed as intron 2 retention level at 5.6 uM incubated for 4 hrs by qRT-PCR analysis. The conditions noted are these: filed as modulator. The format is functional, cell-based.
The test system of data set [18] is SF3A3 pre-mRNA. The data set can be described thus: Modulation of splicing in SF3A3 pre-mRNA in human HCT-116 cells assessed as intron 5 retention level at 5.6 uM incubated for 4 hrs by qRT-PCR analysis. It is filed as functional, cell-based. Conditions: filed as modulator.
For data set [19], the system named is SF3B2 pre-mRNA. The data set can be described thus: Modulation of splicing in SF3B2 pre-mRNA in human HCT-116 cells assessed as intron 10 retention level at 5.6 uM incubated for 4 hrs by qRT-PCR analysis. The format is functional, cell-based. The conditions noted are these: filed as modulator. In outline:
as §3

The test system of data set [20] is HCT-116. Put plainly: Cytotoxicity against human HCT-116 cells assessed as reduction in cell viability at 5.6 uM incubated for 4 hrs by MTS assay. The format is toxicity, cell-based. The conditions noted are these: hct-116, 4 h.
In data set [21] the test system is SF3B1 pre-mRNA. The data set can be described thus: Modulation of splicing in SF3B1 pre-mRNA in human HCT-116 cells assessed as intron 13 retention level at 5.6 uM incubated for 4 hrs by qRT-PCR analysis. It is filed as functional, cell-based. The conditions noted are these: filed as modulator. The method, boiled down:
as §3

Data set [22] concerns AURKA pre-mRNA. Put plainly: Modulation of splicing in AURKA pre-mRNA in human HCT-116 cells assessed as effect on exon 4 skipping at 5.6 uM incubated for 4 hrs by qRT-PCR analysis. The format is functional, cell-based. The conditions noted are these: filed as modulator.
Data set [23] deals with SF3A1 pre-mRNA. Put plainly: Modulation of splicing in SF3A1 pre-mRNA in human HCT-116 cells assessed as intron 6 retention level at 5.6 uM incubated for 4 hrs by qRT-PCR analysis. It is filed as functional, cell-based. The conditions noted are these: filed as modulator.

Calls of active or inactive are those of the source. The rule behind the calls is not given here.

Turning to `CC[C@H](OC)[C@@H](C)[C@@H]1O[C@H]1[C@@H](O)[C@H](C)/C=C/C=C(\C)[C@H]1OC(=O)C[C@H](O)CC[C@@](C)(O)[C@@H](OC(C)=O)/C=C/[C@@H]1C`, the result in [1], in [2], in [3], in [6], in data set [8] and in data set [10] was inactive. The result in [4] and in [13] was Active. Further, the Activity entry in data set [5] is “Non-Toxic”; in data set [7], over 3; in data set [9] it was under 3; in data set [11], over 3; in [12], “Non-Toxic”; in [14], over 3. For the same compound, the Activity in data set [15] was under 3. Besides, the GI50 – broadly, the concentration at which growth is held to half of that of the control – at 72 h in data set [16] came to 470 nM.
`CC[C@@H](OC)[C@H](C)[C@H]1O[C@@H]1[C@@H](O)[C@H](C)/C=C/C=C(\C)[C@H]1OC(=O)C[C@H](O)CC[C@@](C)(O)[C@@H](OC(C)=O)/C=C/[C@@H]1C`: the Activity in data set [17] is over 3; in data set [18], under 3; in data set [12], “Non-Toxic”; in data set [19], over 3; in data set [20], “Non-Toxic”; in data set [21], under 3. Also, the Activity in data set [23] was over 3. Further, in data set [16], the GI50 at 72 h amounted to 285 nM. In data set [22], the result was Active.
